Only some compounds are listed: those with a hit (about 2.6% of all), similar ones and a draw of the others.
Rin1-Abl PPI inh: human Rin1-Abl interaction inhibition; P00519+Q13671; TR-FRET Rin1/Abl binding, biochemical; inhibition, % at 7.35 µM; 0.4% of 360,000 active; in the data active means inhibition above about 5%, passing the limit was not always enough
Myeloid diff 2: promotes myeloid progenitor differentiation. ER-HoxA9 myeloid progenitors, lysozyme-GFP differentiation, flow cytometry. calls only at 10 µM. 1% of 360,000 active. AID 624256;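 active means normalized GFP-positive differentiation at or above the plate's own cutoff, the solvent-only control mean plus 3 SD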;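 further: cells exposed to compound for four days before flow analysis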
SKN-1 block: C. elegans SKN-1 inhibition | C. elegans VP596 Pgst-4::GFP/RFP ratio, acrylamide-induced, 24 h | 0.49% of 360,000 active | inhibition, % at 21.8 µM;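 active means interference check ratio from 0.5 to 1.5 plus GFP to RFP signal ratio inhibition reaching or exceeding a fixed threshold, cut at about 30% in these data, passing the limit was not always enough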
GRK2 inh: inhibitors of human GRK2 displacing RNA aptamer; bead flow cytometry, FAM-aptamer displacement from GRK2; inhibition of aptamer binding, % at 10 µM; 0.59% of 330,000 active; AID 488847;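 active means inhibition of aptamer binding above 40%, roughly 3 SD of noise, on plates passing a quality check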;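 further: median bead fluorescence of bound FAM aptamer so fluorescent compounds give negative values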
Rce1 inhib: inhibitors of yeast Ras-converting enzyme. calls only. yeast membranes, quenched prenylated peptide cleavage fluorescence. Q03530. 0.27% of 290,000 active;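 active means fall in fluorescence gain of 50% or more versus controls, with final raw signal at or below 3038400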;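 further: plate controls were neutral control wells for no effect and wells lacking membranes for full effect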
Target sequence (Q03530 whole entry, looked up): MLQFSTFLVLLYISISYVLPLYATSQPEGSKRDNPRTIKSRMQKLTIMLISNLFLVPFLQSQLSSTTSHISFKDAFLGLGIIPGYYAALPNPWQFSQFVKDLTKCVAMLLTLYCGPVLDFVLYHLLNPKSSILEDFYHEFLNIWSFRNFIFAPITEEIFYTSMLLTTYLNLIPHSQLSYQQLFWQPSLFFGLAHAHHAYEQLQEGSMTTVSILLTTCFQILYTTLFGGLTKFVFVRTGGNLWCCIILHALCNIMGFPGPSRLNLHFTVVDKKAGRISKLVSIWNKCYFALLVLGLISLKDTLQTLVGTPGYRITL
T cell modulator: T cell immune modulators affecting CD8 T cell-vesicle binding. 2C CD8+ T cell-vesicle binding, flow cytometry; active compounds read low. response (vesicle binding), % at 7 µM. 0.068% of 330,000 active;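 active means response, share of CD8 T cells binding vesicles, and their 90th percentile fluorescence all below set limits, cut at about 80% in these data, passing the limit was not always enough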;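 further: values below 100% mean blocked vesicle binding to the CD8+ T cells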
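Material: 2C TCR transgenic mouse naive CD8+ T cells, MACS-purified. Also added: QL9-charged Drosophila Ld/ICAM-1/B7-1 vesicles. Timing: binding 1.5 h at 37 °C. Measured by: high-throughput flow cytometry with anti-B7-1 and anti-CD8 staining. Read-out: percent CD8+ FL2 mean versus row control. Controls: Unloaded micro-vesicles (low), QL9 vesicles with 0.7% DMSO (high).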
* = called active by the depositor; i = inactive; ? = inconclusive; . = not tested or not shown; + = active, no number.

SMILES	Rin1-Abl PPI inh	Myeloid diff 2	SKN-1 block	GRK2 inh	Rce1 inhib	T cell modulator
COc1ccc(S(=O)(=O)NCC(=O)NCc2cc(=O)n(C)c(=O)n2C)cc1C	3.0	+	10.6	0.0	i	268.5
O=S(=O)(Cc1ccccc1)C(CCCc1ccccc1)S(=O)(=O)Cc1ccccc1	2.0	+	-1.1	.	.	.
CN1CCc2c(sc3nc(SCC(N)=O)n(-c4ccccc4)c(=O)c23)C1	-2.4	i	12.5	1.0	i	390.1
Cc1ccc(NC(=S)/C(=C(\[O-])c2ccc(C)c([N+](=O)[O-])c2)[n+]2ccccc2)cc1C	.	.	.	6.0	i	148.3
Cn1c(-c2ccc(F)cc2)cc2onc(-c3c(F)cccc3Cl)c2c1=O	.	.	.	52.0*	.	273.5
COC(=O)c1ccc(NC(=O)CSc2nc3cccnc3n2C)cc1	0.8	i	1.5	0.0	i	346.0
N#Cc1ccc(CSc2nnc(-c3c[nH]c4ccccc34)n2-c2ccccc2)cc1	2.3	i	-5.9	5.0	+	276.3
Nc1cccc2nc3ccccc3cc12	-5.9	i	7.7	0.0	+	621.3
CCOC(=O)c1ccc(Nc2nnc(C(C)(C)C)c(=O)[nH]2)cc1	-3.7	i	36.5*	0.0	i	66.6
O=C(O)c1cc(S(=O)(=O)N2CCN(S(=O)(=O)c3ccc4ccccc4c3)CC2)ccc1Br	0.2	i	-5.8	21.0	.	156.4
Cc1c(-c2nc(-c3cccnc3)no2)cccc1[N+](=O)[O-]	-2.8	i	41.9*	3.0	i	89.1
N#Cc1c(Cl)cccc1-n1ccnc1	-0.9	+	-32.2	1.0	i	139.8
Cc1cc(C(=O)N/N=C\c2cc(C(C)(C)C)ccc2O)n[nH]1	0.3	+	21.5	0.0	i	227.3
COc1ccc(CCN(C)CCc2ccc(OC)c(OC)c2)cc1OC	4.9	+	6.0	3.0	i	328.5
COc1cc2cc(C(=O)O)[nH]c2c(OC)c1OC	-4.2	i	5.1	0.0	+	525.4
Cc1occc1C(=O)NNC(=S)Nc1ccccc1C(F)(F)F	-1.1	i	-1.9	0.0	i	234.0
Cc1ccc(NC(=O)CNC(=O)c2cccs2)cc1S(=O)(=O)Nc1ccc(Cl)cc1	0.5	i	41.5*	0.0	i	169.6
CC(C)CNS(=O)(=O)c1ccc(CCC(=O)N2CCOCC2)cc1	-1.7	i	2.1	15.0	.	394.8
CSCCC(NC(=O)c1ccccc1Br)C(=O)NCC1CCCCC1 (centres undefined)	2.0	+	-4.5	0.0	i	356.5
CCCN1CCN(c2ncnc3c2nnn3Cc2ccccc2)CC1	-1.6	+	-9.9	10.0	i	214.7
O=S(=O)(CCNCc1cccs1)c1ccc(Cl)cc1	-3.7	i	9.0	1.0	i	110.6
O=C(NCc1cccc(C(F)(F)F)c1)c1cccc2c1C(=O)c1ccc(N3CCC(Cc4ccccc4)CC3)cc1S2(=O)=O	1.9	+	4.1	4.0	.	357.7
O=C(Nc1nc(SCc2ccc(F)cc2)ns1)c1ccco1	-4.3	i	53.7*	0.0	i	611.6
CCOC(=O)C1CCN(c2ccc([N+](=O)[O-])cc2)CC1	-8.1	i	-2.5	0.0	i	135.3
Cc1ccc2nc(N3C(=O)C(O)=C(C(=O)c4ccc(C)o4)C3c3ccc(O)cc3)sc2c1 (centres undefined)	-1.2	+	-0.7	0.0	.	263.4
SMILES	Rin1-Abl PPI inh	Myeloid diff 2	SKN-1 block	GRK2 inh	Rce1 inhib	T cell modulator
CC1CCCN(C(=O)C2CCN(c3ncnc4c3nc3n4CCCCC3)CC2)C1 (centres undefined)	3.2	i	8.9	2.0	i	288.8
Cc1ccc2c(c1)N(C(=O)CCC(=O)NC1CCCCCC1)CC(C)O2 (centres undefined)	-2.2	i	-13.2	2.0	i	75.2
CN(C)C(=O)c1cccc(-c2cnc3c(NC=O)cc(-c4ccccc4N(C)C)cn23)c1	-20.8	+	-40.6	.	.	.
CC(CCCN1CCCC1)Nc1ccnc2cc(Cl)ccc12 (centres undefined)	-2.3	i	5.9	.	.	.
CSCC[C@H](NC(=O)N1CCn2c1nc1ccccc12)C(=O)NCc1ccco1	2.1	?	6.8	3.0	i	213.8
COc1ccc(/C=C2/C(=O)N=C(N)N2C)cc1OC	2.5	+	8.6	0.0	i	230.9
O=C1c2ccccc2C(=O)c2c(NCc3cccnc3)cccc21	-6.2	i	42.8*	3.0	i	246.0
CCn1c2ccccc2c2c3ncc4cccn4c3ccc21	-2.1	+	23.4	5.0	i	145.4
CN(CC(=O)Nc1cccc(F)c1)C(=O)CN1C(=O)NC2(CCCC2)C1=O	4.4	i	-2.4	1.0	.	593.9
NC(=O)c1nsc(C(=O)N(c2ccccc2F)C(C(=O)NCc2ccccc2)c2ccc(O)cc2)c1N (centres undefined)	0.8	i	10.2	4.0	+	343.5
COc1ccc(CCNC(=O)Cn2cnc3ccccc3c2=O)cc1OC	-1.4	i	7.0	4.0	i	394.7
COc1cccc(N=C2SC(C(=O)Nc3ccccc3F)CC(=O)N2C)c1 (centres undefined)	1.9	i	4.2	0.0	i	433.3
CC1CC(C)CN(C(=O)c2ccc(S(=O)(=O)N3CC(C)CC(C)C3)cc2)C1 (centres undefined)	0.9	i	24.7	2.0	.	179.5
Cc1cc(C)n(-c2ccc(C(=O)NCC(c3ccco3)N3CCCC3)cc2)n1 (centres undefined)	1.5	i	9.8	0.0	.	77.5
O=[N+]([O-])c1ccc(OC/C=C2\Oc3ccc([N+](=O)[O-])cc3C2N2CCOCC2)cc1 (centres undefined)	-0.8	.	37.3*	1.0	i	242.9
Cc1ccccc1-c1nc2cc(NC(=O)C3CC3)ccc2o1	-3.1	i	16.0	4.0	.	705.2
CC(=O)c1ccc(OCCCC(=O)OCC(=O)N2CCN(S(=O)(=O)c3ccc(C)cc3C)CC2)cc1	1.6	i	1.8	.	.	.
CCc1ccc(Nc2oc(C)cc(=O)c2C(C)=O)cc1	1.4	i	69.2*	0.0	i	132.5
c1ccc(N2CCN(c3cnc4ccccc4n3)CC2)cc1	-4.5	i	47.0*	1.0	i	532.8
COc1cc(C(=O)c2nccc3cc(OC)c(OC)cc23)c([N+](=O)[O-])cc1OC	2.5	i	-5.5	3.0	i	265.3
COc1cc(C)ccc1S(=O)(=O)NC1CC(C)(C)NC(C)(C)C1	-1.5	i	8.0	0.0	.	329.5
OC1CCN(C(c2ccc3ncccc3c2)c2nnnn2C2CCCCC2)CC1 (centres undefined)	2.0	i	8.6	0.0	+	418.0
